Laboratory results from ChEMBL document CHEMBL4196009, “Novel vitexin-inspired scaffold against leukemia” (Eur J Med Chem, 2018).
Activity calls are given as the source filed them. The calls are words filed in the database; no cut-off is given here.

Tests used:
[1] = target: T1, Retinoblastoma-associated protein (Homo sapiens) (UniProt P06400); assay: Inhibition of Rb phosphorylation in human KOPN8 cells assessed as ratio of phosphorylated Rb to total Rb levels at 30 uM pre-treated with NAC for 1 hr and measured after 24 hrs by Western blot analysis relative to control; assay type: cell-based
T1 sequence (whole entry): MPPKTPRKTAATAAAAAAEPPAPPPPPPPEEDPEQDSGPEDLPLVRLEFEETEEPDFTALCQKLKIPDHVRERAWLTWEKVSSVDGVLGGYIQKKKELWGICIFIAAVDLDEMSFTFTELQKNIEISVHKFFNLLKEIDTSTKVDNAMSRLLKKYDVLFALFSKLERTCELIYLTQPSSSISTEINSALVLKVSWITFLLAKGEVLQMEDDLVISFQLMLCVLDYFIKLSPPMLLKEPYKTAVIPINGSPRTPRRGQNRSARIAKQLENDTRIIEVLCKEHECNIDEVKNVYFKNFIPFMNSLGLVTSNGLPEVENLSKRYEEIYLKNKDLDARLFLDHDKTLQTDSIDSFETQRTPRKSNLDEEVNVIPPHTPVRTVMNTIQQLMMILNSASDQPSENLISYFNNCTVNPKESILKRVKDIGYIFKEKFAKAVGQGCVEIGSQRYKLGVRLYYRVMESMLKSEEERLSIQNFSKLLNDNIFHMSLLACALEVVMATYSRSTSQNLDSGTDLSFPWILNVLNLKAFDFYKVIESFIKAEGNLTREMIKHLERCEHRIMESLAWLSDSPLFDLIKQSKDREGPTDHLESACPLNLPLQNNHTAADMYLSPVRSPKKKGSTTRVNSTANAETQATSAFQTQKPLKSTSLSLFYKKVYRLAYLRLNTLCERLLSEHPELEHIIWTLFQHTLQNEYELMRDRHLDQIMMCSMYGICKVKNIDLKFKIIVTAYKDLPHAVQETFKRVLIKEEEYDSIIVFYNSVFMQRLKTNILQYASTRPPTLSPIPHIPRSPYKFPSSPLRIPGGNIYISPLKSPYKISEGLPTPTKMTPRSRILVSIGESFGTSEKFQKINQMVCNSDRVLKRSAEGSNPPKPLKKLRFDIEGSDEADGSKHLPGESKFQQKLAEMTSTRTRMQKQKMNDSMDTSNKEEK
In short: (§1)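 KOPN-8 pre-B ALL cells were treated for 3 h and 24 h, with or without N-acetyl cysteine added to a parallel set of cells as an antioxidant/ROS quencher. Lysates were analysed by Western blot for phosphorylated Rb and total Rb. The same blots also probed PARP cleavage, Mcl-1, Ser-2-phosphorylated RNAPII CTD and cMyc.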

SUP-B15 [2] = assay: Induction of apoptosis in human SUP-B15 cells assessed as early apoptotic cells at 10 uM after 24 hrs by Annexin V-FITC/propidium iodide staining-based flow cytometry (reference value: 0.1%); assay type: functional
KOPN-8 [3] = assay: Induction of apoptosis in human KOPN8 cells assessed as necrotic cells at 10 uM after 24 hrs by Annexin V-FITC/propidium iodide staining-based flow cytometry (reference value: 0.2%); assay type: functional
In short: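 KOPN-8 cells were treated for 24 h, with a DMSO vehicle control and a staurosporine positive control. Cells were stained with FITC-Annexin V and propidium iodide and analysed by flow cytometry. Quadrant gating separated viable, early apoptotic, late apoptotic (Q2) and necrotic populations.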

MDA-MB-231 [4] = assay: Cell cycle arrest in human MDA-MB-231 cells assessed as accumulation at G0/G1 phase at 20 uM after 24 hrs by propidium iodide staining-based flow cytometry (reference value: 70.47%); assay type: functional
SUP-B15 [5] = assay: Induction of apoptosis in human SUP-B15 cells assessed as late apoptotic cells at 10 uM after 24 hrs by Annexin V-FITC/propidium iodide staining-based flow cytometry (reference value: 2.2%); assay type: functional
SUP-B15 [6] = assay: Induction of apoptosis in human SUP-B15 cells assessed as viable cells at 10 uM after 24 hrs by Annexin V-FITC/propidium iodide staining-based flow cytometry (reference value: 82.8%); assay type: functional; conditions: SUP-B15, 24 h, read-out: Activity
Homo sapiens [7] = species on record: Homo sapiens; assay: Inhibition of RNA polymerase 2 C-terminal domain phosphorylation at Ser2 residue in human KOPN8 cells at 10 uM after 3 hrs by Western blot analysis relative to control; assay type: cell-based
In short: (§2)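 KOPN-8 cells were exposed to compound for 3 h and 24 h, with or without N-acetylcysteine added to a parallel set as antioxidant. Lysates were analysed by Western blot for cleaved PARP, Mcl-1, Ser-2-phosphorylated RNAPII CTD, cMyc, total Rb and pRb. Signals were compared against controls for dose-dependent change.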

MDA-MB-231 [8] = assay: Cell cycle arrest in human MDA-MB-231 cells assessed as accumulation at S phase at 20 uM after 24 hrs by propidium iodide staining-based flow cytometry (reference value: 20.15%); assay type: functional
[9] = target: T1, Retinoblastoma-associated protein (Homo sapiens); assay: Inhibition of Rb phosphorylation in human KOPN8 cells assessed as ratio of phosphorylated Rb to total Rb levels at 100 uM after 24 hrs by Western blot analysis relative to control; assay type: cell-based; in short: as §1
Homo sapiens [10] = species on record: Homo sapiens; assay: Inhibition of RNA polymerase 2 C-terminal domain phosphorylation at Ser2 residue in human KOPN8 cells at 100 uM pre-treated with NAC for 1 hr and measured after 24 hrs by Western blot analysis relative to control; assay type: cell-based; in short: as §2
KOPN-8 [11] = assay: Induction of apoptosis in human KOPN8 cells assessed as effect on Mcl-1 level at 10 uM after 3 hrs by Western blot analysis relative to control; assay type: functional
In short: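 KOPN-8 cells were treated at 10–100 µM final, with or without N-acetylcysteine co-addition, for 3 h and 24 h. Lysates were analysed by Western blot for PARP cleavage, Mcl-1, phospho-Ser2 RNAPII CTD, c-Myc, total Rb and pRb. Levels are relative to the vehicle control.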

Homo sapiens [12] = species on record: Homo sapiens; assay: Inhibition of RNA polymerase 2 C-terminal domain phosphorylation at Ser2 residue in human KOPN8 cells at 100 uM after 3 hrs by Western blot analysis relative to control; assay type: cell-based; in short: as §2
KOPN-8 [13] = assay: Induction of apoptosis in human KOPN8 cells assessed as effect on Mcl-1 level at 30 uM after 24 hrs by Western blot analysis relative to control; assay type: functional; in short: as §2
KOPN-8 [14] = assay: Cell cycle arrest in human KOPN8 cells assessed as accumulation at S phase at 5 uM after 24 hrs by propidium iodide staining-based flow cytometry (reference value: 66.56%); assay type: functional
In short: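 KOPN-8 cells treated 24 h alongside a DMSO vehicle and a staurosporine (2.0 µM) positive control. Apoptosis was scored by FITC Annexin V / propidium iodide flow cytometry with quadrant gating (early, late apoptotic). DNA content was measured by PI staining to give the percentage of cells in G0/G1, S and G2/M. Groups were compared by t-test; error bars are SD.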

KOPN-8 [15] = assay: Induction of apoptosis in human KOPN8 cells assessed as upregulation of cleaved PARP level at 0.5 uM pre-treated with NAC for 1 hr and measured after 3 hrs by Western blot analysis; assay type: functional, cell-based; in short: as §2
SUP-B15 [16] = assay: Induction of apoptosis in human SUP-B15 cells assessed as necrotic cells at 5 uM after 24 hrs by Annexin V-FITC/propidium iodide staining-based flow cytometry (reference value: 9.2%); assay type: functional
KOPN-8 [17] = assay: Induction of apoptosis in human KOPN8 cells assessed as upregulation of cleaved PARP level at 0.5 uM pre-treated with NAC for 1 hr and measured after 24 hrs by Western blot analysis; assay type: functional, cell-based; in short: as §2

Compound	fold change (FC) [1]	Activity (SUP-B15 [2]) [%]	Activity (KOPN-8 [3]) [%]	Activity (MDA-MB-231 [4]) [%]	Activity (SUP-B15 [5]) [%]	viability at 10 µM (SUP-B15 [6]) [%]	fold change (FC) (Homo sapiens [7])	Activity (MDA-MB-231 [8]) [%]	fold change (FC) [9]	fold change (FC) (Homo sapiens [10])	fold change (FC) (KOPN-8 [11])	fold change (FC) (Homo sapiens [12])	fold change (FC) (KOPN-8 [13])	Activity (KOPN-8 [14]) [%]	Activity (KOPN-8 [15])	Activity (SUP-B15 [16]) [%]	Activity (KOPN-8 [17])
COc1ccc(-c2c(I)c(=O)c3c(OC)cc(OC)cc3n2S(=O)(=O)c2ccc(OC)cc2)cc1	1	0.1	0.3	66.22	7	70.5	0.7	17.81	1	0.1	0.8	1.4	0.7	–	–	–	–
CN(C)C(=O)c1cc2cnc(Nc3ccc(N4CCNCC4)cn3)nc2n1C1CCCC1 [RIBOCICLIB]	–	–	–	–	–	–	–	–	–	–	–	–	–	25.55	inactive	25.7	Active
